What was measured:
[1] = target: T1, Neutrophil elastase (Homo sapiens) (UniProt P08246); assay: Compound at an peroral dose of 30 mpk was tested for the inhibition of HLE-induced lung hemorrhage in hamsters; format: functional
T1 sequence (whole entry): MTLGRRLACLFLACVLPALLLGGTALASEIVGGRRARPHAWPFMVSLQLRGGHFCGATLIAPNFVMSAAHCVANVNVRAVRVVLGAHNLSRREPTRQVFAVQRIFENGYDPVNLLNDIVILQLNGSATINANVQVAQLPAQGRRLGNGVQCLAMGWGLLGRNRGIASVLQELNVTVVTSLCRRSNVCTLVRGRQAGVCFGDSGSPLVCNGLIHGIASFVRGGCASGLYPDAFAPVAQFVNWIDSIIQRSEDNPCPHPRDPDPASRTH
In short: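 Hamster lung hemorrhage screen: 30 mg/kg given orally as Methocel suspension 30 min before intratracheal instillation of 50 units HLE/animal; sacrifice at 3 h, saline lung lavage, hemoglobin measured at 414 nm; % inhibition versus vehicle-treated animals, averaged over three animals per dose and time.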

[2] = target: T1, Neutrophil elastase (Homo sapiens); assay: In vitro inhibition of human leukocyte elastase (HLE), and the Kobs[I] is the second-order rate constant for the time dependent inactivation of HLE by the compound.
Neutrophil elastase = target: T2, Neutrophil elastase (Homo sapiens, UniProt P08246); assay: In vitro human leukocyte elastase (HLE) inhibition, and the Kobs[I] is the second-order rate constant for the time dependent inactivation of HLE by the compound.
T2 sequence (P08246 whole entry): T1 sequence (whole entry)

Cricetinae gen. sp. [3] = assay: Oral effective dose required to inhibit HLE-induced lung hemorrhage in hamster; format: functional, Cricetulus griseus
In short: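 Oral doses of 30, 10, 3, 1 (and 0.3) mg/kg as Methocel suspension given 30 min before intratracheal instillation of 50 units HLE/animal in hamsters; lungs lavaged 3 h later, hemoglobin read at 414 nm; % inhibition versus vehicle used to fit a dose-response curve for ED50.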

Cricetinae gen. sp. [4] = assay: Compound at an peroral dose of 100 mpk was tested for the inhibition of HLE-induced lung hemorrhage in hamsters; format: functional, Cricetulus griseus; conditions: po

Compound: CCCC1(CCC)C(=O)N(C(=O)NCc2ccccc2)C1Oc1ccc(C(=O)O)cc1 (stereo not drawn)
- inhibition [1]: 56%
- K obs / 1 [2]: 2500 M⁻¹ s⁻¹

Compound: CCC[C@@]1(C)C(=O)N(C(=O)NCc2ccccc2)[C@@H]1Oc1ccc(C(=O)O)cc1
- Ki (Neutrophil elastase): 51 µM

Compound: C=CC[C@]1(CC)C(=O)N(C(=O)NCc2ccccc2)[C@H]1Oc1ccc(C(=O)O)cc1
- inhibition [1]: 56%
- K obs / 1 [2]: 2800 M⁻¹ s⁻¹

Compound: C[C@]1(Oc2ccc(C(=O)O)cc2)N(C(=O)NCc2ccccc2)C(=O)C12CCCC2
- inhibition [1]: 8%
- K obs / 1 [2]: 1900 M⁻¹ s⁻¹

Compound: CC[C@@]1(COC)C(=O)N(C(=O)NCc2ccccc2)[C@H]1Oc1ccc(C(=O)O)cc1
- inhibition [1]: 46%
- K obs / 1 [2]: 1900 M⁻¹ s⁻¹

Compound: CC[C@]1(C)C(=O)N(C(=O)NCc2ccccc2)[C@H]1Oc1ccc(C(=O)O)cc1
- K obs / 1 [2]: 160 M⁻¹ s⁻¹

Compound: CC[C@@]1(C)C(=O)N(C(=O)NCc2ccccc2)[C@H]1Oc1ccc(C(=O)O)cc1
- inhibition [1]: 70%
- K obs / 1 [2]: 2000 M⁻¹ s⁻¹

Compound: CC[C@@]1(C(C)C)C(=O)N(C(=O)NCc2ccccc2)[C@H]1Oc1ccc(C(=O)O)cc1
- inhibition [1]: 13%
- K obs / 1 [2]: 10 M⁻¹ s⁻¹

Compound: CC[C@H](NC(=O)N1C(=O)[C@](C)(CC)[C@@H]1Oc1ccc(C(=O)O)cc1)c1ccccc1
- inhibition [1]: 22%
- K obs / 1 [2]: 4700 M⁻¹ s⁻¹

Compound: CC[C@@]1(C)C(=O)N(C(=O)N[C@H](C)c2ccccc2)[C@@H]1Oc1ccc(C(=O)O)cc1
- K obs / 1 [2]: 400 M⁻¹ s⁻¹

Compound: CC[C@@]1(C)C(=O)N(C(=O)NCc2ccccc2)[C@@H]1Oc1ccc(C(=O)O)cc1
- K obs / 1 [2]: 220 M⁻¹ s⁻¹

Compound: CC[C@@]1(Cc2ccccc2)C(=O)N(C(=O)NCc2ccccc2)[C@H]1Oc1ccc(C(=O)O)cc1
- K obs / 1 [2]: 84 M⁻¹ s⁻¹

Compound: CCC(C)[C@]1(CC)C(=O)N(C(=O)NCc2ccccc2)[C@H]1Oc1ccc(C(=O)O)cc1 (stereo partly drawn)
- inhibition [1]: 23%
- K obs / 1 [2]: 1200 M⁻¹ s⁻¹

Compound: CC[C@@H](NC(=O)N1C(=O)[C@](C)(CC)[C@@H]1Oc1ccc(C(=O)O)cc1)c1ccccc1
- inhibition [1]: 98%
- K obs / 1 [2]: 91000 M⁻¹ s⁻¹
- ED50 (Cricetinae gen. sp. [3]): 3.7 mg/kg

Compound: CC[C@@]1(C)C(=O)N(C(=O)N[C@@H](C)c2ccccc2)[C@H]1Oc1ccc(C(=O)O)cc1
- inhibition [1]: 13%
- K obs / 1 [2]: 4800 M⁻¹ s⁻¹

Compound: CCC[C@]1(CC)C(=O)N(C(=O)N[C@H](CC)c2ccccc2)[C@H]1Oc1ccc(C(=O)O)cc1
- inhibition [1]: 52%
- K obs / 1 [2]: 35500 M⁻¹ s⁻¹

Compound: CCC[C@@H](NC(=O)N1C(=O)[C@](C)(CC)[C@@H]1Oc1ccc(C(=O)O)cc1)c1ccccc1
- inhibition [1]: 94%
- K obs / 1 [2]: 152000 M⁻¹ s⁻¹
- ED50 (Cricetinae gen. sp. [3]): 1.5 mg/kg

Compound: CC[C@]1(C)C(=O)N(C(=O)NCc2ccccc2)[C@@H]1Oc1ccc(C(=O)O)cc1
- K obs / 1 [2]: 200 M⁻¹ s⁻¹

Compound: CCCC[C@]1(CC)C(=O)N(C(=O)NCc2ccccc2)[C@H]1Oc1ccc(C(=O)O)cc1
- inhibition [1]: 36%
- K obs / 1 [2]: 4400 M⁻¹ s⁻¹

Compound: CCC[C@@]1(CC)C(=O)N(C(=O)NCc2ccccc2)[C@H]1Oc1ccc(C(=O)O)cc1
- inhibition [1]: 52%
- K obs / 1 [2]: 3300 M⁻¹ s⁻¹

Compound: CCC[C@@H](NC(=O)N1C(=O)[C@@](CC)(CCC)[C@@H]1Oc1ccc(C(=O)O)cc1)c1ccccc1
- inhibition [1]: 53%
- K obs / 1 [2]: 60000 M⁻¹ s⁻¹

Compound: CC[C@]1(Cc2ccccc2)C(=O)N(C(=O)NCc2ccccc2)[C@H]1Oc1ccc(C(=O)O)cc1
- K obs / 1 [2]: 90 M⁻¹ s⁻¹

Compound: CCC[C@@]1(C)C(=O)N(C(=O)NCc2ccccc2)[C@H]1Oc1ccc(C(=O)O)cc1
- inhibition in vivo at 100 mg/kg (Cricetinae gen. sp. [4]): 49%
- K obs / 1 [2]: 1900 M⁻¹ s⁻¹

Compound: CCCC1(CC)C(=O)N(C(=O)NCc2ccccc2)C1Oc1ccc(C(=O)O)cc1 (stereo not drawn)
- inhibition [1]: 78%
- K obs / 1 [2]: 5200 M⁻¹ s⁻¹

Compound: CC1(C)C(=O)N(C(=O)NCc2ccccc2)C1Oc1ccc(C(=O)O)cc1 (stereo not drawn)
- K obs / 1 [2]: 280 M⁻¹ s⁻¹

Compound: CCC[C@]1(CC)C(=O)N(C(=O)N[C@H](C)c2ccccc2)[C@H]1Oc1ccc(C(=O)O)cc1
- inhibition [1]: 61%
- K obs / 1 [2]: 4500 M⁻¹ s⁻¹

Compound: CCC1(CC)C(=O)N(C(=O)NCc2ccccc2)[C@]1(C)Oc1ccc(C(=O)O)cc1
- inhibition [1]: 59%
- K obs / 1 [2]: 1500 M⁻¹ s⁻¹

Compound: CC[C@@]1(C)C(=O)N(C(=O)N[C@H](C)c2ccccc2)[C@H]1Oc1ccc(C(=O)O)cc1
- inhibition [1]: 82%
- K obs / 1 [2]: 15200 M⁻¹ s⁻¹

Compound: CC(C)[C@@]1(C)C(=O)N(C(=O)NCc2ccccc2)[C@H]1Oc1ccc(C(=O)O)cc1
- K obs / 1 [2]: 21 M⁻¹ s⁻¹

Compound: C=CC[C@@]1(CC)C(=O)N(C(=O)NCc2ccccc2)[C@H]1Oc1ccc(C(=O)O)cc1
- inhibition [1]: 51%
- K obs / 1 [2]: 2000 M⁻¹ s⁻¹

Reference: ChEMBL document CHEMBL1128419, “Orally active beta-lactam inhibitors of human leukocyte elastase. 3. Stereospecific synthesis and structure-activity relationships for 3,3-dialkylazetidin-2-ones” (J Med Chem, 1995)
